In ChEMBL document CHEMBL1800022, “Structure-activity relationships of a series of analogues of the RFamide-related peptide 26RFa” (J Med Chem, 2011):
pEC50: −log10 of the molar value. Non-standard residues stand in square brackets, D forms with d. Residues, ends and D or L forms follow the SMILES beside them. *: point of attachment. Adamantane1carbonyl = O=C(C12CC3CC(CC(C3)C1)C2)*; Cha = N[C@@H](CC1CCCCC1)C(=O)O; Tle = CC(C)(C)[C@H](N)C(=O)O; X3 = C1CCN(N(N2CCCCC2)*)CC1; hSer = N[C@@H](CCO)C(=O)O; Nle = CCCC[C@H](N)C(=O)O; 2Furoyl = O=C(c1ccco1)*; Nva = CCC[C@H](N)C(=O)O; Abu = CC[C@H](N)C(=O)O; Cbz = O=C(OCc1ccccc1)*; X1 = CCN(Cc1ccccc1)*; Bz = O=C(c1ccccc1)*

Target: T1, Pyroglutamylated RF-amide peptide receptor (Homo sapiens, UniProt Q96P65)
T1 sequence (Q96P65 whole entry): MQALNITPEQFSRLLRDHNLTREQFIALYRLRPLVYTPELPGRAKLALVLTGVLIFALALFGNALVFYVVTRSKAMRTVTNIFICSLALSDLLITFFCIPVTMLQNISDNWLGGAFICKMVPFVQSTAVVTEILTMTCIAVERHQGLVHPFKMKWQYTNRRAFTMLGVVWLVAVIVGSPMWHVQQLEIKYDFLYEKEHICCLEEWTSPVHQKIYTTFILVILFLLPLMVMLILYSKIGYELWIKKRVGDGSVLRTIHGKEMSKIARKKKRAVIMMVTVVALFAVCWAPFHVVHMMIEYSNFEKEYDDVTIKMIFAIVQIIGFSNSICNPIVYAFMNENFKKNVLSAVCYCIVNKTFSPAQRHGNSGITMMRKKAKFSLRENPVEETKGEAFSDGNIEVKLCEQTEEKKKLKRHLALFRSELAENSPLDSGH
Assay: Agonist activity at DYKDDDDK-flagged human GPR103 receptor expressed in CHO-K1 cells co-expressing G-protein alpha16 assessed as stimulation of calcium mobilization after 2 mins by fluorometric analysis
Format: functional, cell-based
How it was run: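 CHO-K1 cells stably expressing Gα16 and C-terminally flag-tagged human GPR103 (Geneticin-selected), plated at 40 000 cells/well 24 h before assay. Loaded with 2 μM Fluo-4AM for 1 h, washed, then 30 min in HBSS with 2.5 mM probenecid and 5 mM HEPES. Peptides added at 10^-12 to 10^-5 M final and fluorescence read for 2 min. Triplicates; EC50 from sigmoidal variable-slope fit, at least three experiments.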

First: CC[C@@H](C)[C@H](NC(=O)[C@H](Cc1ccccc1)NC(=O)CNC(=O)CN)C(=O)N[C@@H](Cc1ccccc1)C(=O)N[C@@H](CCCN=C(N)N)C(=O)N[C@@H](Cc1ccccc1)C(N)=O
Second: CC(C)[C@H](NC(=O)[C@H](Cc1ccccc1)NC(=O)CNC(=O)CN)C(=O)N[C@@H](Cc1ccccc1)C(=O)N[C@@H](CCCN=C(N)N)C(=O)N[C@@H](Cc1ccccc1)C(N)=O (H-GGFVFRF-NH2)
The pEC50 of the first is 0.30 log units higher: 6.09 for the first, 5.79 for the second.

Going from `N=C(N)NCCC[C@H](NC(=O)[C@H](Cc1ccccc1)NC(=O)[C@H](CO)NC(=O)[C@H](Cc1ccccc1)NC(=O)CNC(=O)CN)C(=O)N[C@@H](Cc1ccccc1)C(N)=O` to `N=C(N)NCCC[C@H](NC(=O)[C@H](Cc1ccccc1)NC(=O)[C@H](CCO)NC(=O)[C@H](Cc1ccccc1)NC(=O)CNC(=O)CN)C(=O)N[C@@H](Cc1ccccc1)C(N)=O` (H-GGF[hSer]FRF-NH2), the pEC50 rises from 6.13 to 6.43 (0.30 log units). The second is the more potent here.

First: NCC(=O)NCC(=O)N[C@@H](Cc1ccccc1)C(=O)N[C@H](CO)C(=O)N[C@@H](Cc1ccccc1)C(=O)N[C@@H](CCCN=C(N)N)C(=O)N[C@@H](Cc1ccccc1)C(N)=O
Second: CC(C)C[C@H](NC(=O)[C@H](Cc1ccccc1)NC(=O)CNC(=O)CN)C(=O)N[C@@H](Cc1ccccc1)C(=O)N[C@@H](CCCN=C(N)N)C(=O)N[C@@H](Cc1ccccc1)C(N)=O (H-GGFLFRF-NH2)
The pEC50 of the first is 0.53 log units lower: 5.30 for the first, 5.83 for the second. The second is the more potent here.

`NC(=O)[C@H](Cc1ccccc1)NC(=O)[C@H](CCCN=C(N)N)NC(=O)[C@H](Cc1ccccc1)NC(=O)[C@H](CO)NC(=O)[C@H](Cc1ccccc1)NC(=O)CNC(=O)CNC(=O)c1ccco1` (2Furoyl-GGFSFRF-NH2) and `NC(=O)[C@H](Cc1ccccc1)NC(=O)[C@H](CCCN=C(N)N)NC(=O)[C@H](Cc1ccccc1)NC(=O)[C@H](CO)NC(=O)[C@H](Cc1ccccc1)NC(=O)CNC(=O)CNC(=O)OCc1ccccc1` (Cbz-GGFSFRF-NH2) are within 0.2 log units of each other in pEC50: 6.16 for the first, 6.08 for the second.

Going from `CC(=O)NCC(=O)NCC(=O)N[C@@H](Cc1ccccc1)C(=O)N[C@@H](CO)C(=O)N[C@@H](Cc1ccccc1)C(=O)N[C@@H](CCCNC(=N)N)C(=O)N[C@@H](Cc1ccccc1)C(N)=O` (Ac-GGFSFRF-NH2) to `C[C@H](N)C(=O)NCC(=O)N[C@@H](Cc1ccccc1)C(=O)N[C@@H](CO)C(=O)N[C@@H](Cc1ccccc1)C(=O)N[C@@H](CCCNC(=N)N)C(=O)N[C@@H](Cc1ccccc1)C(N)=O` (H-AGFSFRF-NH2), the pEC50 falls from 5.84 to 5.47 (0.37 log units).

`N=C(N)NCCC[C@H](NC(=O)[C@H](Cc1ccccc1)NC(=O)[C@H](CO)NC(=O)[C@H](Cc1ccccc1)NC(=O)CNC(=O)CNC(=O)C12CC3CC(CC(C3)C1)C2)C(=O)N[C@@H](Cc1ccccc1)C(N)=O` (Adamantane1carbonyl-GGFSFRF-NH2) and `N=C(N)NCCC[C@H](NC(=O)[C@H](Cc1ccccc1)NC(=O)[C@H](CO)NC(=O)[C@H](Cc1ccccc1)NC(=O)CNC(=O)CNC(=O)c1ccccc1)C(=O)N[C@@H](Cc1ccccc1)C(N)=O` (Bz-GGFSFRF-NH2) are within 0.2 log units of each other in pEC50: 6.23 for the first, 6.14 for the second.

Going from `CC(C)C[C@H](NC(=O)[C@H](CCC(=O)O)NC(=O)[C@H](CCC(=O)O)NC(=O)[C@H](C)NC(=O)[C@H](CC(C)C)NC(=O)[C@@H](NC(=O)CNC(=O)[C@H](CC(C)C)NC(=O)[C@@H]1CCCN1C(=O)CNC(=O)[C@H](CO)NC(=O)[C@H](C)N)[C@@H](C)O)C(=O)N[C@@H](CO)C(=O)N[C@@H](CO)C(=O)N[C@@H](Cc1ccc(O)cc1)C(=O)N[C@@H](CO)C(=O)N[C@@H](CCCNC(=N)N)C(=O)N[C@@H](CCCNC(=N)N)C(=O)N[C@@H](CCCCN)C(=O)NCC(=O)NCC(=O)N[C@@H](Cc1ccccc1)C(=O)N[C@@H](CO)C(=O)N[C@@H](Cc1ccccc1)C(=O)N[C@@H](CCCNC(=N)N)C(=O)N[C@@H](Cc1ccccc1)C(N)=O` (H-ASGPLGTLAEELSSYSRRKGGFSFRF-NH2) to `CC(C)C[C@H](NC(=O)[C@H](CCC(=O)O)NC(=O)[C@@H](N)CCC(=O)O)C(=O)N[C@@H](CC(N)=O)C(=O)NCC(=O)N[C@@H](Cc1ccc(O)cc1)C(=O)N[C@@H](CO)C(=O)N[C@@H](CCCNC(=N)N)C(=O)N[C@@H](CCCCN)C(=O)N[C@@H](CCCCN)C(=O)NCC(=O)NCC(=O)N[C@@H](Cc1ccccc1)C(=O)N[C@@H](CO)C(=O)N[C@@H](Cc1ccccc1)C(=O)N[C@@H](CCCNC(=N)N)C(=O)N[C@@H](Cc1ccccc1)C(N)=O` (H-EELNGYSRKKGGFSFRF-NH2), the pEC50 falls from 8.31 to 7.43 (0.88 log units).

First: C[C@H](NC(=O)[C@H](Cc1cnc[nH]1)NC(=O)[C@@H](N)CCC(=O)O)C(=O)NCC(=O)N[C@@H](CS)C(=O)N[C@@H](CCCN=C(N)N)C(=O)N[C@@H](Cc1ccccc1)C(=O)N[C@@H](CCCN=C(N)N)C(=O)N[C@@H](Cc1ccccc1)C(N)=O (H-EHAGCRFRF-NH2)
Second: CCCC[C@H](NC(=O)[C@H](Cc1ccccc1)NC(=O)CNC(=O)CN)C(=O)N[C@@H](Cc1ccccc1)C(=O)N[C@@H](CCCN=C(N)N)C(=O)N[C@@H](Cc1ccccc1)C(N)=O (H-GGF[Nle]FRF-NH2)
The pEC50 of the first is 0.59 log units lower: 5.54 for the first, 6.13 for the second.

Compared with `C[C@H](NC(=O)CN)C(=O)N[C@@H](Cc1ccccc1)C(=O)N[C@@H](CO)C(=O)N[C@@H](Cc1ccccc1)C(=O)N[C@@H](CCCN=C(N)N)C(=O)N[C@@H](Cc1ccccc1)C(N)=O` (H-GAFSFRF-NH2), `CC(C)(C)[C@H](NC(=O)[C@H](Cc1ccccc1)NC(=O)CNC(=O)CN)C(=O)N[C@@H](Cc1ccccc1)C(=O)N[C@@H](CCCN=C(N)N)C(=O)N[C@@H](Cc1ccccc1)C(N)=O` (H-GGF[Tle]FRF-NH2) is 0.21 log units higher in pEC50: 5.53 for the first, 5.74 for the second. The second is the more potent here.

`C[C@H](NC(=O)CNC(=O)CN)C(=O)N[C@@H](CO)C(=O)N[C@@H](Cc1ccccc1)C(=O)N[C@@H](CCCNC(=N)N)C(=O)N[C@@H](Cc1ccccc1)C(N)=O` (H-GGASFRF-NH2) and `C[C@H](NC(=O)[C@H](Cc1ccccc1)NC(=O)CNC(=O)CN)C(=O)N[C@@H](Cc1ccccc1)C(=O)N[C@@H](CCCNC(=N)N)C(=O)N[C@@H](Cc1ccccc1)C(N)=O` (H-GGFAFRF-NH2) are the same in pEC50: 5.88 for the first, 5.88 for the second.

First: CCN(Cc1ccccc1)C(=O)[C@H](Cc1ccccc1)NC(=O)[C@H](CCCN=C(N)N)NC(=O)[C@H](Cc1ccccc1)NC(=O)[C@H](CO)NC(=O)[C@H](Cc1ccccc1)NC(=O)CNC(=O)CN (H-GGFSFRF-X1)
Second: CC[C@H](NC(=O)[C@H](Cc1ccccc1)NC(=O)CNC(=O)CN)C(=O)N[C@@H](Cc1ccccc1)C(=O)N[C@@H](CCCNC(=N)N)C(=O)N[C@@H](Cc1ccccc1)C(N)=O (H-GGF[Abu]FRF-NH2)
The pEC50 of the first is 0.49 log units lower: 5.96 for the first, 6.45 for the second. The second is the more potent here.

`NCC(=O)NCC(=O)N[C@@H](Cc1ccccc1)C(=O)N[C@@H](CO)C(=O)N[C@@H](Cc1ccccc1)C(=O)N[C@@H](CCCN=C(N)N)C(=O)N[C@@H](Cc1ccccc1)C(=O)N(N1CCCCC1)N1CCCCC1` (H-GGFSFRF-X3) and `N=C(N)NCCC[C@H](NC(=O)[C@H](Cc1ccccc1)NC(=O)[C@H](CC1CCCCC1)NC(=O)[C@H](Cc1ccccc1)NC(=O)CNC(=O)CN)C(=O)N[C@@H](Cc1ccccc1)C(N)=O` (H-GGF[Cha]FRF-NH2) are within 0.2 log units of each other in pEC50: 5.92 for the first, 5.96 for the second.

`CCC[C@H](NC(=O)[C@H](Cc1ccccc1)NC(=O)CNC(=O)CN)C(=O)N[C@@H](Cc1ccccc1)C(=O)N[C@@H](CCCNC(=N)N)C(=O)N[C@@H](Cc1ccccc1)C(N)=O` (H-GGF[Nva]FRF-NH2) and `N=C(N)NCCC[C@H](NC(=O)[C@H](Cc1ccccc1)NC(=O)[C@H](CO)NC(=O)[C@H](Cc1ccccc1)NC(=O)CNC(=O)CNC(=O)[C@H](CCCCN)NC(=O)[C@H](CCCCN)NC(=O)[C@H](CCCNC(=N)N)NC(=O)[C@H](CO)NC(=O)[C@H](Cc1ccc(O)cc1)NC(=O)CN)C(=O)N[C@@H](Cc1ccccc1)C(N)=O` (H-GYSRKKGGFSFRF-NH2) are within 0.2 log units of each other in pEC50: 6.63 for the first, 6.73 for the second.
